Screening data (PubChem)
The list is not random: actives were taken first. Their share in the collection is about 1.6%.
procasp7 counter = counter-screen: procaspase-7 (human) activation. P55210. recombinant procaspase-7, Ac-DEVD-pNA absorbance 405 nm; D23A/D198A/D206A triple mutant, cannot self-cleave; scale: DMSO 0, 5 µM enzyme 100. activation, % at 8.5 µM. 330,000 tested, 0.093% active. AID 463210;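 active = percent activation above the screen-wide mean plus 3 SD, cut at about 25% in these data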
Target sequence (P55210 whole entry D23A/D198A/D206A): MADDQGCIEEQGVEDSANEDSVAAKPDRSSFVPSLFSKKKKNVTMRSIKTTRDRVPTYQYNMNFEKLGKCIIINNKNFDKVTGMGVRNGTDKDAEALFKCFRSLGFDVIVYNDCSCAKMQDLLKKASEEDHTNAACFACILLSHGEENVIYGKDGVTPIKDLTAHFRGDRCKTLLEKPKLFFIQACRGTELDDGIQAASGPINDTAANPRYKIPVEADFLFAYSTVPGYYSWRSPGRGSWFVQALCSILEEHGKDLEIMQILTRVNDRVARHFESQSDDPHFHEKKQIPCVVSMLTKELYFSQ
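Assay system: Uncleavable procaspase-7 mutant enzyme; Input: 2 µM procaspase-7 mutant as dispensed; Also added: DEVD-pNA substrate; Medium: Zinc-free HEPES pH 7.4 with 300 mM NaCl, 0.01% Triton X-100; Timing: 1 h compound preincubation, 2 h substrate cleavage, 25 °C; Measured by: Epi-absorbance of released pNA at 405 nm, two timepoints.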
proCasp3 act = procaspase-3 (human) activation. 330,000 tested, 0.11% active. AID 463141. activation, % at 8.5 µM. P42574. recombinant procaspase-3 D3A, Ac-DEVD-pNA absorbance 405 nm;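 active = activation above the mean of all tested compounds plus 3 SD, cut at about 21% in these data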;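 also: 0% = DMSO alone and 100% = DMSO wells spiked with extra 5 µM PC-3 D3A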
Target sequence (P42574 whole entry D9A/D28A/D175A): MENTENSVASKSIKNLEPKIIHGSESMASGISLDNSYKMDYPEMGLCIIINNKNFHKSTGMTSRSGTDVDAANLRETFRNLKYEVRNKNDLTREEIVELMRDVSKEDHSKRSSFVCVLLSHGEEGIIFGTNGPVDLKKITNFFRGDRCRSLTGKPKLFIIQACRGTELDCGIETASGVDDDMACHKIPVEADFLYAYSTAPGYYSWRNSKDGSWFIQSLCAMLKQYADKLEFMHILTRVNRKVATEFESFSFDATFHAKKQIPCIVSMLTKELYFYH
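Test system: Procaspase-3 D3A mutant, all three cleavage aspartates alanine | Dosing: Single dose, 8.5 µM nominal compound, 0.8% DMSO | Schedule: 1 h preincubation, 2 h reaction | Technique: 405 nm absorbance of p-nitroaniline, reads at 0 and 120 min | Repeats: One well per compound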
PLCg1 inh = inhibitors of human phospholipase C gamma1 | inhibition, % at 12.2 µM | 370,000 tested, 0.84% active | P19174 | purified PLC-gamma1, fluorogenic substrate, fluorescence; in the data active = inhibition above about 9.5%
HGIII-sPLA2 inh = Inhibits HGIII-sPLA2 liposome hydrolysis, primary screen. 370,000 tested, 0.56% active. QFRET BODIPY PC-A2 liposome hydrolysis, fluorescence. inhibition, % at 12.2 µM. Q9NZ20;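 active = inhibition above mean plus 3 SD of compounds lying within the high and low control bounds, cut at about 19% in these data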;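 also: 0% = median of test compound wells and 100% = no enzyme DMSO wells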
PLCb3 inh = PLC-beta3 (human) inhibition, primary screen. Q01970. Purified PLC-beta3, fluorogenic substrate, fluorescence. 370,000 tested, 0.18% active. inhibition, % at 12.2 µM;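 also: 0% = median of compound wells on plate and 100% = full blocker control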
PLCg1 ctr = PLC-gamma1 inhibition, counter-screen for PLC-beta3 hits | shares compounds with PLCg1 inh | purified PLC-gamma1, fluorogenic substrate, fluorescence | inhibition, % at 12.3 µM | 3,300 tested, 3.1% active | AID 743258; in the data active = inhibition above about 9.5%
PLCbeta3 conf = human PLC-beta3 inhibition, confirmation | 3,300 tested, 1% active | shares compounds with PLCg1 inh | purified PLC-beta3, fluorogenic substrate fluorescence | inhibition, % at 12.3 µM
* = called active by the depositor; / = not tested or not shown. Rule as the data show it, unless noted: active = inhibition above about 11%; inactive = the rest.

SMILES	procasp7 counter	proCasp3 act	PLCg1 inh	HGIII-sPLA2 inh	PLCb3 inh	PLCg1 ctr	PLCbeta3 conf
CN(C(=O)CSc1nnc(C(F)(F)F)n1N)C1CCS(=O)(=O)C1 (stereo unspecified)	-8	4	2	11	-7	/	/
C[C@@H]1CN([C@H](C)CO)C(=O)CCCn2nncc2CO[C@H]1CN(C)S(=O)(=O)c1ccc2ccccc2c1	/	/	-3	7	-25	/	/
CC1(C)CC(=O)C(C2=NC3(CCCCCC3)Cc3ccccc32)=C(O)C1	1	3	10*	8	2	3	4
CCOC(=O)C1CCN(C(=O)c2ccc3c(c2)OCCO3)CC1	11	-7	12*	10	-8	-1	1
CC(=O)c1cccc(NC(=O)C2C3C=CC(C3=C(c3ccccc3)c3ccccc3)C2C(=O)O)c1 (stereo unspecified)	-7	-3	10*	-6	-13	-8	-12
O=C1c2cccnc2-c2ncccc21	9	1	2	3	1	/	/
CCOC(=O)CN(C(=O)COC(=O)C1(c2ccccc2)CC1)c1ccc(F)cc1	7	13	2	5	-1	/	/
O=C(NC1CCCCC1)C(c1ccnc2ccccc12)n1c(=O)c(-c2ccccc2)nc2ccccc21 (stereo unspecified)	/	/	-7	11	-11	/	/
COc1ccccc1NS(=O)(=O)c1cc(C(=O)NCCCN2CCCC2=O)ccc1C	/	/	2	-3	-1	/	/
COC(=O)C1C(O)=C(C=Nc2ccccc2)C(=O)CC1(C)C (stereo unspecified)	6	4	-3	0	1	/	/
COc1ccc(C(=O)Nc2ccc3c(c2)nc(CN2CCN(C(C)=O)CC2)n3C)cc1	-4	-4	8	3	11*	0	-1
O=C(NN=C1CCCCCC1)c1cccnc1	3	2	0	1	3	/	/
CCOC(=O)N1CCN(C(=O)C[C@H]2C[C@@]3(C(=O)OC)C(=C[C@H](COCc4ccccc4)O[C@@H]3C)N(Cc3ccc(Cl)cc3Cl)C2=O)CC1	/	/	1	-13	0	/	/
CC(C)Oc1ccc(CN2CCC2(C)C(=O)Nc2ccc3c(c2)OCO3)cc1 (stereo unspecified)	/	/	12*	4	8	-1	5
CCNC(=O)C1(C)CCN1CCS(=O)(=O)c1ccc(C)cc1 (stereo unspecified)	/	/	2	-4	13*	-6	-1
COc1cccc(NC(=S)N2CCCC2c2ccc(OC)c(OC)c2)c1 (stereo unspecified)	-8	7	11*	9	-2	2	0
CN(C)C(CNc1ccc([N+](=O)[O-])cc1C#N)c1ccccc1 (stereo unspecified)	-36	-20	1	1	-6	/	/
COc1ccc2c(c1)-c1c(ssc1=S)C(C)(C)N2C(=O)CSC1=NCCS1	-9	-17	5	16	0	/	/
CN1CCN(c2nc3c(c(=O)n(C)c(=O)n3C)n2Cc2ccccc2)CC1	5	3	0	-1	-3	/	/
CC(C)(C)c1ccc(S(=O)(=O)N2CCCC(C(=O)NCc3ccco3)C2)cc1 (stereo unspecified)	/	/	-3	-20	-5	/	/
Cc1ccc(NC(=S)NCc2ccc(Cl)cc2)c(C)c1	-3	2	11*	15	-1	-3	-5
O=C(N/N=C/c1ccccc1C(=O)O)c1cccc(S(=O)(=O)N2CCCCC2)c1	-1	3	1	6	-8	/	/
CCCC/C=C1/[C@@H](C(C)C)N(Cc2ccc3c(c2)OCO3)C2=N[C@H](c3ccccc3)CC(=O)N21	/	/	8	6	11*	2	0
C=CCN(Cc1ccc(Cl)s1)C(=O)c1ccc(F)c(S(=O)(=O)N2CCOCC2)c1	-5	2	80*	-10	5	0	-3
COc1ccc(-n2c(C)cc(/C=C3/SC(=S)N(C)C3=O)c2C)cc1	-9	8	11*	8	-3	-23	-19
SMILES	procasp7 counter	proCasp3 act	PLCg1 inh	HGIII-sPLA2 inh	PLCb3 inh	PLCg1 ctr	PLCbeta3 conf
CCOc1cc2c(cc1O)C(=NO)CC1C2CCC2(C)C(O)CCC12 (stereo unspecified)	/	/	-1	-2	-2	/	/
Cc1ccc(C)c(NC(=O)c2ccc(S(=O)(=O)N(C)CC3CCCO3)cc2)c1 (stereo unspecified)	3	-2	0	-3	-2	/	/
Cc1cnn(-c2cc(N/N=C/c3ccccc3F)ncn2)c1	11	5	12*	4	5	-7	-3
O=C(COc1ccccc1)Nc1cc(C(F)(F)F)ccc1N1CCCC1	-12	-56	-4	9	1	/	/
O=c1[nH]n(-c2ccccc2Cl)c(=O)c2ccccc12	3	-6	14*	9	-4	-10	-7
Cn1ccnc1C(=O)O[C@@H]1CCC[C@@]2(C(=O)N(Cc3ccccc3)c3ccccc32)[C@H]1NC(=O)CCc1ccccc1	/	/	-3	8	3	/	/
CC(=O)c1cccc(NC(=O)c2c(F)c(F)c(F)c(F)c2F)c1	9	0	-1	-5	3	/	/
CN(C(=O)COC(=O)C1CCN(S(=O)(=O)c2ccc3c(c2)OCCO3)CC1)C1CCS(=O)(=O)C1 (stereo unspecified)	0	11	14*	4	0	0	3
O=C(NCc1cccnc1)C(=O)c1c[nH]c2ccccc12	13	-5	1	2	6	/	/
Cc1cc(C)nc(SCc2nnc(SCC(=O)Nc3c(C)cccc3C)o2)n1	-6	9	11*	6	8	-6	-2
N/C(=N\OC(=O)CCCc1ccccc1)c1cccnc1	4	4	7	-7	12*	-8	-4
O=C(O)c1ccc(-c2nn3c(=O)cc(N4CCNCC4)nc3s2)cc1	/	/	-15	2	-21	/	/
CCc1cccc(NC(=S)Nc2ccc(CN3CCOCC3)cc2)c1	-14	8	9.8*	1	2	-4	-1
COc1cccc(N2CCN(S(=O)(=O)c3ccc4c(c3)oc(=O)n4C)CC2)c1	5	2	11*	-2	1	-3	-5
NC(=O)CC[C@H](NC(=O)c1ccc(F)cc1)C(=O)OCC(=O)NCc1ccc(F)cc1	0	-8	10*	7	4	-2	-2
Cc1noc(C(=O)Nc2cccnc2)c1Cl	2	3	12*	2	4	-6	-4
O=C(N/N=C/c1ccccc1O)NC12CC3CC(CC(C3)C1)C2	-1	-3	-1	-16	-12	/	/
